# ChEMBL document CHEMBL4689842, “EUbOPEN Chemogenomics Library wave 1” (2021)
# Test system: Fibroblast
# Assay: Multiplex assay against human fibroblast
# Type: toxicity, cell-based
# Outline: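 Imaging took place on a CQ1 microscope at 37°C and 5% CO2 once compound had been added to live cells stained at seeding with Hoechst33342, BioTracker Green Microtubule Cytoskeleton Dye, MitoTracker Red and Annexin V Alexa Fluor 680. CellPathfinder machine-learning gating classed cells as Hoechst high-intensity objects or normal cells, classed normal cells as having healthy, pyknosed or fragmented nuclei, and classed pyknosed cells as mitotic or apoptotic. Tubulin, mitochondrial-mass and membrane-permeability phenotypes are per cents of the healthy-nucleus cells.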
# [1] = 12 h, 1 µM, compound concentration 1 uM, replicate 1
# [2] = 12 h, 1 µM, compound concentration 1 uM, replicate 2
# [3] = 12 h, 10 µM, compound concentration 10 uM, replicate 1
# [4] = 12 h, 10 µM, compound concentration 10 uM, replicate 2
# [5] = 24 h, 1 µM, compound concentration 1 uM, replicate 1
# [6] = 24 h, 1 µM, compound concentration 1 uM, replicate 2
# [7] = 24 h, 10 µM, compound concentration 10 uM, replicate 1
# [8] = 24 h, 10 µM, compound concentration 10 uM, replicate 2
# [9] = 48 h, 1 µM, compound concentration 1 uM, replicate 1
# [10] = 48 h, 1 µM, compound concentration 1 uM, replicate 2
# [11] = 48 h, 10 µM, compound concentration 10 uM, replicate 1
# [12] = 48 h, 10 µM, compound concentration 10 uM, replicate 2
structure (smiles),measurement,setting,value
Cc1ccc2c(c1)c1c(n2CCc2ccc(C)nc2)CCN(C)C1 [LATREPIRDINE],Population Apoptotic (%),[1],60%
same,Population Fragmented Nuclei (%),[1],26%
same,Population Healthy Nuclei (%),[1],55%
same,Population Hoechst High Intensity Objects (%),[1],15%
same,Population Membrane Permeable-Phenotype (%),[1],18%
same,Population Mitochondria Different-Phenotype (%),[1],18%
same,Population Mitotic Cells (%),[1],40%
same,Population Normal (%),[1],84%
same,Population Pyknosed Nuclei (%),[1],18%
same,Population Tubulin-Different-Phenotype (%),[1],59%
same,Total Cell Count,[1],127
same,Population Apoptotic (%),[2],100%
same,Population Fragmented Nuclei (%),[2],27%
same,Population Healthy Nuclei (%),[2],67%
same,Population Hoechst High Intensity Objects (%),[2],16%
same,Population Membrane Permeable-Phenotype (%),[2],5%
same,Population Mitochondria Different-Phenotype (%),[2],27%
same,Population Mitotic Cells (%),[2],0%
same,Population Normal (%),[2],83%
same,Population Pyknosed Nuclei (%),[2],4%
same,Population Tubulin-Different-Phenotype (%),[2],27%
same,Total Cell Count,[2],61
same,Population Apoptotic (%),[3],55%
same,Population Fragmented Nuclei (%),[3],29%
same,Population Healthy Nuclei (%),[3],47%
same,Population Hoechst High Intensity Objects (%),[3],15%
same,Population Membrane Permeable-Phenotype (%),[3],3%
same,Population Mitochondria Different-Phenotype (%),[3],30%
same,Population Mitotic Cells (%),[3],44%
same,Population Normal (%),[3],84%
same,Population Pyknosed Nuclei (%),[3],23%
same,Population Tubulin-Different-Phenotype (%),[3],88%
same,Total Cell Count,[3],148
same,Population Apoptotic (%),[4],88%
same,Population Fragmented Nuclei (%),[4],7%
same,Population Healthy Nuclei (%),[4],65%
same,Population Hoechst High Intensity Objects (%),[4],8%
same,Population Membrane Permeable-Phenotype (%),[4],42%
same,Population Mitochondria Different-Phenotype (%),[4],100%
same,Population Mitotic Cells (%),[4],11%
same,Population Normal (%),[4],91%
same,Population Pyknosed Nuclei (%),[4],26%
same,Population Tubulin-Different-Phenotype (%),[4],100%
same,Total Cell Count,[4],103
same,Population Apoptotic (%),[5],60%
same,Population Fragmented Nuclei (%),[5],27%
same,Population Healthy Nuclei (%),[5],59%
same,Population Hoechst High Intensity Objects (%),[5],16%
same,Population Membrane Permeable-Phenotype (%),[5],22%
same,Population Mitochondria Different-Phenotype (%),[5],14%
same,Population Mitotic Cells (%),[5],40%
same,Population Normal (%),[5],83%
same,Population Pyknosed Nuclei (%),[5],12%
same,Population Tubulin-Different-Phenotype (%),[5],61%
same,Total Cell Count,[5],140
same,Population Apoptotic (%),[6],55%
same,Population Fragmented Nuclei (%),[6],23%
same,Population Healthy Nuclei (%),[6],67%
same,Population Hoechst High Intensity Objects (%),[6],13%
same,Population Membrane Permeable-Phenotype (%),[6],10%
same,Population Mitochondria Different-Phenotype (%),[6],27%
same,Population Mitotic Cells (%),[6],44%
same,Population Normal (%),[6],86%
same,Population Pyknosed Nuclei (%),[6],8%
same,Population Tubulin-Different-Phenotype (%),[6],14%
same,Total Cell Count,[6],74
same,Population Apoptotic (%),[7],55%
same,Population Fragmented Nuclei (%),[7],33%
same,Population Healthy Nuclei (%),[7],51%
same,Population Hoechst High Intensity Objects (%),[7],28%
same,Population Membrane Permeable-Phenotype (%),[7],10%
same,Population Mitochondria Different-Phenotype (%),[7],37%
same,Population Mitotic Cells (%),[7],45%
same,Population Normal (%),[7],71%
same,Population Pyknosed Nuclei (%),[7],14%
same,Population Tubulin-Different-Phenotype (%),[7],82%
same,Total Cell Count,[7],189
same,Population Apoptotic (%),[8],76%
same,Population Fragmented Nuclei (%),[8],4%
same,Population Healthy Nuclei (%),[8],56%
same,Population Hoechst High Intensity Objects (%),[8],4%
same,Population Membrane Permeable-Phenotype (%),[8],56%
same,Population Mitochondria Different-Phenotype (%),[8],100%
same,Population Mitotic Cells (%),[8],24%
same,Population Normal (%),[8],95%
same,Population Pyknosed Nuclei (%),[8],38%
same,Population Tubulin-Different-Phenotype (%),[8],100%
same,Total Cell Count,[8],119
same,Population Apoptotic (%),[9],88%
same,Population Fragmented Nuclei (%),[9],36%
same,Population Healthy Nuclei (%),[9],55%
same,Population Hoechst High Intensity Objects (%),[9],23%
same,Population Membrane Permeable-Phenotype (%),[9],13%
same,Population Mitotic Cells (%),[9],11%
same,Population Normal (%),[9],76%
same,Population Pyknosed Nuclei (%),[9],8%
same,Population Tubulin-Different-Phenotype (%),[9],42%
same,Total Cell Count,[9],140
same,Population Apoptotic (%),[10],100%
same,Population Fragmented Nuclei (%),[10],53%
same,Population Healthy Nuclei (%),[10],43%
same,Population Hoechst High Intensity Objects (%),[10],44%
same,Population Membrane Permeable-Phenotype (%),[10],22%
same,Population Mitochondria Different-Phenotype (%),[10],6%
same,Population Mitotic Cells (%),[10],0%
same,Population Normal (%),[10],55%
same,Population Pyknosed Nuclei (%),[10],3%
same,Population Tubulin-Different-Phenotype (%),[10],56%
same,Total Cell Count,[10],206
same,Population Fragmented Nuclei (%),[11],40%
same,Population Healthy Nuclei (%),[11],56%
same,Population Hoechst High Intensity Objects (%),[11],31%
same,Population Membrane Permeable-Phenotype (%),[11],7%
same,Population Mitochondria Different-Phenotype (%),[11],21%
same,Population Normal (%),[11],68%
same,Population Pyknosed Nuclei (%),[11],3%
same,Population Tubulin-Different-Phenotype (%),[11],80%
same,Total Cell Count,[11],208
same,Population Apoptotic (%),[12],100%
same,Population Fragmented Nuclei (%),[12],34%
same,Population Healthy Nuclei (%),[12],64%
same,Population Hoechst High Intensity Objects (%),[12],25%
same,Population Membrane Permeable-Phenotype (%),[12],14%
same,Population Mitochondria Different-Phenotype (%),[12],9%
same,Population Mitotic Cells (%),[12],0%
same,Population Normal (%),[12],74%
same,Population Pyknosed Nuclei (%),[12],2%
same,Population Tubulin-Different-Phenotype (%),[12],79%
same,Total Cell Count,[12],134
